From article PMC2196149 (The Journal of Experimental Medicine, 1997)
Primed or numbered codes have the meaning given here. No end group written: not given here. *: point of attachment. IASA″ = iodo-4-azidosalicylic acid, on the N-terminus in place of PbCS S-252; Benzoyl(4-N3) = [N-]=[N+]=Nc1ccc(C(=O)*)cc1; IASA = iodo-4-azidosalicylic acid

Tests used:
[1] = test system: seven IASA-YIPSAEK(ABA)I-specific CTL clones; assay: 51Cr release cytolytic assay, P815 targets, seven CTL clones; assay type: cell-based, mice; conditions: clones S1, S4, S14, S15, S17, S18, T1; 51Cr-labeled P815 targets; wt = 1 (Fig. 3 A)
TCR on CTL S17 = assay: TCR-ligand dissociation, clone S17; assay type: binding, mice; conditions: preliminary, unpublished results
S15 CTL = assay: 51Cr release cytolytic assay, P815 targets, clone S15; assay type: cell-based, mice; conditions: 51Cr-labeled P815 targets; partial recognition
Summary of the method: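 Cloned CTL are tested on 51Cr-labeled P815 mastocytoma targets (DMEM, 5% FCS, 10 mM Hepes), 2 × 10^3/well, with threefold dilutions of peptide derivative. CTL (6 × 10^3/well) added after 15 min; 4 h at 37°C. Supernatant 51Cr measured. Specific lysis = 100 × (experimental − spontaneous)/(total − spontaneous release).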

S15 CTL / A20 cells = assay: 51Cr release cytolytic assay, A20 targets, clone S15; assay type: cell-based, mice; conditions: 51Cr-labeled A20 cells, E/T 3:1, 8 h; representative experiment (Fig. 4 A)
Summary of the method: (§1)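 Murine H-2Kd-restricted CTL clone specific for a photoreactive derivative of a Plasmodium berghei circumsporozoite 252–260 peptide. Targets are 51Cr-labeled A20 B lymphoma cells or their Fas-lacking variant, 2 × 10^3/well, in threefold dilutions of peptide derivative in DMEM + 5% FCS + 10 mM Hepes. CTL (6 × 10^3/well) added after 15 min; 8 h at 37°C. Supernatant 51Cr counted. Specific lysis = 100 × (experimental − spontaneous)/(total − spontaneous).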

[2] = test system: S15 CTL / A20 Fas^− cells; assay: 51Cr release cytolytic assay, A20 Fas^− targets, clone S15; assay type: cell-based, mice; conditions: 51Cr-labeled A20 Fas^− cells, E/T 3:1, 8 h; representative experiment (Fig. 4 B)
Summary of the method: as §1

TCR on CTL T1 = assay: TCR-ligand dissociation, clone T1; assay type: binding, mice; conditions: preliminary, unpublished results
S14 CTL = assay: inhibition of recognition of photocross-linked IASA-YIPSAEK; assay type: cell-based, mice; conditions: P815 cells photocross-linked with suboptimal IASA-YIPSAEK(ABA)I (Fig. 5 B)
TCR on CTL S4 = assay: TCR-ligand dissociation, clone S4; assay type: binding, mice; conditions: preliminary, unpublished results

With S256A ({IASA″}-YIPAAEK(Benzoyl(4-N3))I) the “normalized relative antigenic activities over seven CTL clones” value (from here on “normalized relative antigenic activities”) [1] was 0.1 to 6 and the “dissociation of ligand from TCR compared with wild-type ligand” value (TCR on CTL S17) was “faster”.

With I254A ({IASA}-YAPSAEK(Benzoyl(4-N3))I) the “normalized relative antigenic activities” value [1] was 0.1 to 6.

For IASA-YIPSAEK(IASA)I, the “plateau of specific lysis, S15 CTL” value (S15 CTL) was “even lower plateau of lysis”.

With IASA-YIPSAEK(ASA)I [K259(ASA)] the “normalized relative antigenic activities” value [1] was “efficiently recognized by all clones, except by clone S15”, the “specific lysis at half-maximum, A20 cells, S15 CTL” value (S15 CTL / A20 cells) was 13% and the “plateau of specific lysis, S15 CTL” value (S15 CTL) was at most 30%. The “concentration for half-maximal lysis of A20 Fas^− cells by S15 CTL” value [2] was “not detectably lysed”.

In the case of “P255A ({IASA}-YIASAEK(Benzoyl(4-N3))I; not fully specified)”, the “normalized relative antigenic activities” value [1] was 0.1 to 6 and the “dissociation of ligand from TCR compared with wild-type ligand” value (TCR on CTL T1) was “faster”.

With “P255L ({IASA}-YILSAEK(Benzoyl(4-N3))I; not fully specified)” the “concentration required for maximal inhibition relative to K259(BA), S14 CTL” value (S14 CTL) was about 10 fold.

In the case of “P255S ({IASA}-YISSAEK(Benzoyl(4-N3))I; not fully specified)”, the “dissociation of ligand from TCR compared with wild-type ligand” value (TCR on CTL S17) was “considerably slower”.

For E258A ({IASA}-YIPSAAK(Benzoyl(4-N3))I), the “dissociation of ligand from TCR compared with wild-type ligand” value (TCR on CTL S4) was “considerably slower”.
